Assay [1] has as its target T1, Alpha-1B adrenergic receptor (Homo sapiens, UniProt P35368).
T1 sequence (P35368 whole entry): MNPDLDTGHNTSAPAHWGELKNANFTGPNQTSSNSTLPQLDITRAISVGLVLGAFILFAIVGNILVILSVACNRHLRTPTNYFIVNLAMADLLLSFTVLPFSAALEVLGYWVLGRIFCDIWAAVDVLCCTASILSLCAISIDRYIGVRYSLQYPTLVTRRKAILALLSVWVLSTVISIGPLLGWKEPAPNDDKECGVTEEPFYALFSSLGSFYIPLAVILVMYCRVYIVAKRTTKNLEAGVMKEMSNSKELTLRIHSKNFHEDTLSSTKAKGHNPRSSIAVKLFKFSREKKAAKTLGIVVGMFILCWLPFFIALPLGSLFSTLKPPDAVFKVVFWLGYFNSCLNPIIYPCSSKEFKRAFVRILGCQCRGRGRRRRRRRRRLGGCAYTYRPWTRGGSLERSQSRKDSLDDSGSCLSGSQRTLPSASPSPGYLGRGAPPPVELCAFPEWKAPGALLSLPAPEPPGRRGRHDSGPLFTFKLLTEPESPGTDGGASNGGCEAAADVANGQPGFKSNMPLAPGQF
Put plainly: Inhibition of alpha1B adrenergic receptor. In outline:
(§1)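 Radioligand competition binding, run first as a single-concentration broad screen at […], then as concentration-response for follow-up targets, with the reference compound tested in parallel. Specific binding is total minus binding in excess unlabelled ligand, expressed as % of control specific binding. IC50 and Hill coefficient come from non-linear Hill-equation regression of competition curves built from mean replicate values.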

In assay [2] the target is T2, Alpha-1D adrenergic receptor (Homo sapiens, UniProt P25100).
T2 sequence (P25100 whole entry): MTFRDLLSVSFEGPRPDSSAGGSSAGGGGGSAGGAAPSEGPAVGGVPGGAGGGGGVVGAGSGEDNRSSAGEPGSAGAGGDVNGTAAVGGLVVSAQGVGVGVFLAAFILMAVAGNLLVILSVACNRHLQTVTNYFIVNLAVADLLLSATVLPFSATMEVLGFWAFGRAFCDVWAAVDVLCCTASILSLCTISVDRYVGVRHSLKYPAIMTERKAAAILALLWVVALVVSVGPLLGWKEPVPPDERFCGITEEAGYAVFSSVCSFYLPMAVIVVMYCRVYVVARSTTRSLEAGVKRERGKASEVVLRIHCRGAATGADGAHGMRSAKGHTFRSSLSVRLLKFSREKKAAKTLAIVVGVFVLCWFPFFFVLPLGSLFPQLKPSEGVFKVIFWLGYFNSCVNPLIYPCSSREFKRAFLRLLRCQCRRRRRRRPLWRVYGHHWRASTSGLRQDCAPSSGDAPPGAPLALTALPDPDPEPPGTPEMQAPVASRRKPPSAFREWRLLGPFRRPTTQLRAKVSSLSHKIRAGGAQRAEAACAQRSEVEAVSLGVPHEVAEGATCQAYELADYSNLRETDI
The assay is described as follows: Inhibition of alpha1D adrenergic receptor. The gist of the method:
as §1

Assay [3] addresses T3, Alpha-2A adrenergic receptor (Homo sapiens, UniProt P08913).
T3 sequence (P08913 whole entry): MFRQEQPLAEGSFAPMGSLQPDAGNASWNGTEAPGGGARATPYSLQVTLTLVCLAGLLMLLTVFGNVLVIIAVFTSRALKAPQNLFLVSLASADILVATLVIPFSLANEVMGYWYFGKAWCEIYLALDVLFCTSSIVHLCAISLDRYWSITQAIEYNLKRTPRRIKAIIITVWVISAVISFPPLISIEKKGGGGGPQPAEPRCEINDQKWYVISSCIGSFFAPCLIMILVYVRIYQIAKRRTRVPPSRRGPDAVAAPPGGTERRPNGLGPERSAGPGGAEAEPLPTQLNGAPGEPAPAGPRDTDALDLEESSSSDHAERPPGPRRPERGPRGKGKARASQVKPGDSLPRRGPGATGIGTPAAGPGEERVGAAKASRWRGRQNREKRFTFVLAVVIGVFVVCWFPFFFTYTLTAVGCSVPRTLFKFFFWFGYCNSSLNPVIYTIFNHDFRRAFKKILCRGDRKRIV
Put plainly: Inhibition of alpha2A adrenergic receptor. In outline:
as §1

Assay [4] has as its target T4, Alpha-2C adrenergic receptor (Homo sapiens, UniProt P18825).
T4 sequence (P18825 whole entry): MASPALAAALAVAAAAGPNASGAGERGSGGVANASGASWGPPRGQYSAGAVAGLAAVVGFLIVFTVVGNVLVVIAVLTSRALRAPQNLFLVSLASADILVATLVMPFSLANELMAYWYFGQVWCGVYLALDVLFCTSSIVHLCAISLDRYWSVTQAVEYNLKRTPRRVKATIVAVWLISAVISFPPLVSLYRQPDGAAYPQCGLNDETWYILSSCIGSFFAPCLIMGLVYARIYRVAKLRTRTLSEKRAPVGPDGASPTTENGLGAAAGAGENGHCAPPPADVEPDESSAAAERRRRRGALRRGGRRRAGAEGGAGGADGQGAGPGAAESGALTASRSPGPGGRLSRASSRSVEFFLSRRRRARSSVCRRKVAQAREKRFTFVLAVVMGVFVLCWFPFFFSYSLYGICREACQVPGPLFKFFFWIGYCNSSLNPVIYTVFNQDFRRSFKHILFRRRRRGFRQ
The assay is described as follows: Inhibition of alpha2C adrenergic receptor. The gist of the method:
as §1

Assay [5] concerns the target T5, Muscarinic acetylcholine receptor M1 (Homo sapiens, UniProt P11229).
T5 sequence (P11229 whole entry): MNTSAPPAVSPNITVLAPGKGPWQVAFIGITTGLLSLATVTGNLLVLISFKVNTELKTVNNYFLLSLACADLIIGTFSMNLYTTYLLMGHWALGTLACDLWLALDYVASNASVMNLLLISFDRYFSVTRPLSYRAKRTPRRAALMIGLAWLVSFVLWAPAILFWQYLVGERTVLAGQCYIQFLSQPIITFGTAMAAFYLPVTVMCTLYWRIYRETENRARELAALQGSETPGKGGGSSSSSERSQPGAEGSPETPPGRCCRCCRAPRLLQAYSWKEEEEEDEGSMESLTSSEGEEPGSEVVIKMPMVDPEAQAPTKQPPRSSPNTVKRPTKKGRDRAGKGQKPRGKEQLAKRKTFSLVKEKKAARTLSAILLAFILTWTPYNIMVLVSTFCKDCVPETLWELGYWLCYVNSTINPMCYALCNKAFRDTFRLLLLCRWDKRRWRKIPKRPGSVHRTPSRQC
Put plainly: Inhibition of muscarinic M1 receptor. The gist of the method:
as §1

In assay [6] the target is Muscarinic acetylcholine receptor M3 (Homo sapiens, UniProt P20309). The assay is described as follows: Inhibition of muscarinic M3 receptor. In outline: as §1
Sequence of Muscarinic acetylcholine receptor M3 (P20309 whole entry): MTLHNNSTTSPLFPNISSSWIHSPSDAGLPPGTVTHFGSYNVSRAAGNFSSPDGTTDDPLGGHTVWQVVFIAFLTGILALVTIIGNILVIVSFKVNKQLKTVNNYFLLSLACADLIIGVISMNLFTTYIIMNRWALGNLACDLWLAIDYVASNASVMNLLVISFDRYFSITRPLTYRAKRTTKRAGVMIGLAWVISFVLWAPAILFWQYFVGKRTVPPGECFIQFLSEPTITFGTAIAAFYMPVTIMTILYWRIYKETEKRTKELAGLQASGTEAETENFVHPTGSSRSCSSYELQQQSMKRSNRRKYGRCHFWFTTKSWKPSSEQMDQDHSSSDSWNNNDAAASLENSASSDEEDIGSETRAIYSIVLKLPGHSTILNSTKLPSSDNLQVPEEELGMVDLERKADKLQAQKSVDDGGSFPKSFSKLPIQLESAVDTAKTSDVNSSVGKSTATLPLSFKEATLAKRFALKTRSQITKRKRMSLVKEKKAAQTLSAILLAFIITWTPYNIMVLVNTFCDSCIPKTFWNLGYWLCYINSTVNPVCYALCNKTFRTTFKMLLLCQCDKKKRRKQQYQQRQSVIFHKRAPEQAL

As for `N=C(Nc1ccc2c(c1)CCN2C1CCNCC1)c1cccs1`, the IC50 in assay [1] was 1.8 µM; in assay [2], 2.2 µM; in assay [3], 24 µM; in assay [4], 11 µM; in assay [5], 8.6 µM; in assay [6], 4.5 µM.

As a reminder, the IC50 is the concentration needed to halve the response being measured. Read a high IC50 as weaker potency.

The values are drawn from ChEMBL document CHEMBL2203205 (Eur J Med Chem, 2012).
